Source: ChEMBL document CHEMBL4673378, “Investigating the effects of the core nitrogen atom configuration on the thermodynamic solubility of 6,5-bicyclic heterocycles” (Bioorg Med Chem Lett, 2021)
Values after ≈ are worked out from the molar mass of the structure shown.

Columns and labels:
Assay type in all cases: physicochemical
[1] = Thermodynamic solubility of compound in SLF at pH 6.9 using crystalline form of sample; conditions: read-out: Therm_solubility
Outline: (§1)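 Thermodynamic solubility was measured from solid in Simulated Lung Fluid, buffered at pH 6.9 and containing 0.75 mM lecithin plus bovine serum albumin, reported in μg/mL. Runs were at least duplicate unless otherwise footnoted. Amorphous or crystalline material was used, as the line states.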

[2] = Kinetic solubility of the compound at pH 7.4 using crystalline form of sample; conditions: read-out: Kinetic_solubility
Outline: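 Solubility at pH 7.4 measured from a 10 mM DMSO stock (stock concentration) of crystalline material, reported in μg/mL. Runs were at least duplicate unless otherwise footnoted.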

[3] = Melting point of the compound using crystalline form of sample
[4] = Ionization constant, pKa of the compound
[5] = Thermodynamic solubility of compound in FaSSIF at pH 6.5 using crystalline form of sample; conditions: read-out: Therm_solubility
Outline: (§2)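 Thermodynamic solubility in Fasted State Simulated Intestinal Fluid, buffered at pH 6.5 and containing 0.75 mM lecithin, reported in μg/mL. Runs were at least duplicate unless otherwise footnoted. Solid form was amorphous or crystalline, as the line states.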

[6] = Lipophilicity, log D of the compound at pH 7.4 by chromatographic reverse phase method; conditions: reverse phase chromatography
[7] = Thermodynamic solubility of compound in FaSSIF at pH 6.5 using amorphous form of sample; conditions: read-out: Therm_solubility; outline: as §2
[8] = Thermodynamic solubility of compound in SLF at pH 6.9 using amorphous form of sample; conditions: read-out: Therm_solubility; outline: as §1
[9] = Melting point of the compound using amorphous form of sample

Structure (SMILES)	solubility thermodynamic [1] [µg/mL]	solubility kinetic [2] [µg/mL]	Tm [3] [°C]	pKa [4]	solubility thermodynamic [5] [µg/mL]	chromatographic logD [6]	solubility thermodynamic [7] [µg/mL]	solubility thermodynamic [8] [µg/mL]	Tm [9] [°C]
COc1ccc(-c2c(C)nn3c(NCC4CCOCC4)cc(C)nc23)cc1OC	18 (≈ 45.4 µM)	> 180	157	5.7	25 (≈ 63.1 µM)	5.2			
COc1ccc(-c2c(C)nc3c(NCc4ccc(C(N)=O)cc4)nc(C)cn23)cc1OC		53 (≈ 123 µM)		5		3.9	32 (≈ 74.2 µM)	9 (≈ 20.9 µM)	191
COc1ccc(-c2c(C)nc3c(NCC4CCOCC4)cc(C)cn23)cc1OC	29 (≈ 73.3 µM)	64 (≈ 162 µM)	90	6.7	233 (≈ 589 µM)	6			
COc1ccc(-c2c(C)nc3c(NCc4cccnc4)nc(C)cn23)cc1OC		67 (≈ 172 µM)		5.3		4.5	335 (≈ 860 µM)	58 (≈ 149 µM)	128
COc1ccc(-c2c(C)nn3c(NCC4CCOCC4)nc(C)nc23)cc1OC	18 (≈ 45.3 µM)	> 165	143	3.1	29 (≈ 73 µM)	5.1			
COc1ccc(-c2c(C)nn3c(NCC4CCOCC4)nc(C)cc23)cc1OC	3 (≈ 7.57 µM)	44 (≈ 111 µM)	104	4.4	13 (≈ 32.8 µM)	6.4			

Now from value to molecule:

solubility thermodynamic [1] [µg/mL]	solubility kinetic [2] [µg/mL]	Tm [3] [°C]	pKa [4]	solubility thermodynamic [5] [µg/mL]	chromatographic logD [6]	solubility thermodynamic [7] [µg/mL]	solubility thermodynamic [8] [µg/mL]	Tm [9] [°C]	Structure (SMILES)
33 (≈ 84.9 µM)	86 (≈ 221 µM)	85	6.5	109 (≈ 281 µM)	4.9				COc1ccc(-c2c(C)nc3c(NCc4cccnc4)cc(C)cn23)cc1OC
6 (≈ 15.4 µM)	35 (≈ 89.9 µM)	101	2.8	31 (≈ 79.6 µM)	5.5				COc1ccc(-c2c(C)nn3c(NCc4cccnc4)nc(C)cc23)cc1OC
	99 (≈ 250 µM)		5.6		5.2	7 (≈ 17.7 µM)	10 (≈ 25.2 µM)	93	COc1ccc(-c2c(C)nc3c(NCC4CCOCC4)nc(C)cn23)cc1OC
1 (≈ 2.32 µM)	79 (≈ 183 µM)	238	5.4	15 (≈ 34.8 µM)	3.7				COc1ccc(-c2c(C)nn3c(NCc4ccc(N(C)C)cc4)cc(C)nc23)cc1OC
< 6	19 (≈ 44 µM)	194	3.8	5 (≈ 11.6 µM)	4.8				COc1ccc(-c2c(C)nn3c(NCc4ccc(C(N)=O)cc4)nc(C)cc23)cc1OC
2 (≈ 4.65 µM)	29 (≈ 67.4 µM)	203	6.6	6 (≈ 13.9 µM)	4.3				COc1ccc(-c2c(C)nc3c(NCc4ccc(C(N)=O)cc4)cc(C)cn23)cc1OC
39 (≈ 100 µM)	> 107	149	5.4	141 (≈ 362 µM)	4.3				COc1ccc(-c2c(C)nn3c(NCc4cccnc4)cc(C)nc23)cc1OC
10 (≈ 23.1 µM)	19 (≈ 43.9 µM)	167	2.9	32 (≈ 74 µM)	3.9				COc1ccc(-c2c(C)nn3c(NCc4ccc(N(C)C)cc4)nc(C)nc23)cc1OC
36 (≈ 92.2 µM)	> 150	149	2.5	36 (≈ 92.2 µM)	4.5				COc1ccc(-c2c(C)nn3c(NCc4cccnc4)nc(C)nc23)cc1OC
